Bioassay records: PubChem, several laboratories
Lmaj promast – Leishmania major promastigote growth inhibition, primary screen | inhibition, % at 10 µM | hit rate 9% among 200,000 | Leishmania major promastigotes, resazurin fluorescence viability | AID 1063, 2008; in the data active = inhibition above about 50%;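 note: promastigotes grown with compound for 44 hours at 28 °C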
Ba/F3 V617F tox – reduced viability of JAK2V617F-dependent Ba/F3 cells, primary screen, JAK2V617F inhibitor project, cell-based, Ba/F3 EpoR-JAK2V617F, luminescence; inhibition, % at 5.6 µM; ATP luminescence; AID 1446, 2008; hit rate 1.1% among 220,000;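 active = inhibition above the campaign mean plus 3 SD over all tested compounds, cut at about 24% in these data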;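 note: cytokine-independent growth of Ba/F3 cells driven by EpoR plus mutant JAK2; 0% = DMSO-treated cells and 100% = JAK inhibitor I control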
BaF3 parental – parental Ba/F3 cell viability inhibition, counter-screen for JAK2V617F inhibitor project, murine pro-B, CellTiter-Glo luminescence | CellTiter-Glo ATP luminescence | inhibition, % at 5.6 µM | hit rate 1.1% among 220,000;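 active = inhibition above a per-campaign cutoff, the mean inhibition of all tested compounds plus 3 SD, cut at about 27% in these data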;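 note: 0% = DMSO wells and 100% = JAK Inhibitor I control wells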
MT stabilizer – microtubule stabilizers in HeLa cells, primary screen, imaging, high-content imaging | AID 2205, 2009 | hit rate 0.83% among 200,000 | % tubulin-high responders, % at 10 µM | HeLa tubulin immunostaining HCS, 24 h; share of cells brighter than vehicle mean+2SD;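 active = plate Z-score above 3 for both tubulin-high and condensed-nucleus cell shares, with cell loss under 80%, at 10 µM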;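 note: anti alpha tubulin signal scored within the nucleus-defined area of each cell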
bCat nuc transl – modulators of beta-catenin nuclear translocation, primary screen, imaging, HeLa cells, immunofluorescence, high-content; nuclear translocation activity, % at 5 µM; hit rate 0.3% among 190,000;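 active = nuclear translocation activity above 50% at 5 µM, with a well cell count of 50 or more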;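 note: per-cell ratio of nuclear to cytoplasmic median beta-catenin stain intensity; plate controls were DMSO negative control for no effect and GSK-3 inhibitor IX positive control for full effect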
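Technique: fluorescence imaging of beta-catenin antibody stain plus DAPI / Material: human HeLa cell line / Incubation: compound treatment 24 h, 37°C, 5% CO2 / Read-out basis: % activation of per-cell nuclear versus cytoplasmic median beta-catenin signal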
APP 5UTR inh – inhibitors of APP translation via 5'UTR reporter, primary screen, APP 5'UTR luciferase, SH-SY5Y cells; SH-SY5Y APP 5'UTR-luciferase reporter, luminescence; AID 1285, 2008; hit rate 0.82% among 190,000; inhibition, % at 2 µM;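 active = inhibition above a set limit, derived from the sample mean plus 3 SD, cut at about 45% in these data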
Numbers without * were called inactive; / = no result given. Only some compounds are listed: those with a hit (about 9.6% of all), similar ones and a draw of the others.

SMILES | Lmaj promast | Ba/F3 V617F tox | BaF3 parental | MT stabilizer | bCat nuc transl | APP 5UTR inh
COc1ccc(/C=C/C(=O)C(C(N)=O)=C2SCCS2)cc1 | 44 | -5 | 4 | 1 | 0 | -40
Clc1cnc(N/N=C/c2ccco2)c(Cl)c1 | 67* | 4 | 9 | 1 | -2 | -155
Cn1c(-c2ccc3c(c2)OCO3)cnc1NCc1ccccc1 | 63* | -1 | 9 | 20* | 4 | -7
CCOC(=O)c1ccc(NC(=O)CSCCC(=O)O)cc1 | -2 | 3 | 6 | 3 | 0 | -15
CCOC(=O)C1=C(c2ccccc2)NC(SCC(=O)Nc2ccccc2C)=C(C#N)C1c1ccco1 (centres undefined) | 11 | -1 | -1 | 4 | 0 | 5
c1ccc(-c2ccccc2OCCOCCN2CCCCC2)cc1 | 72* | 6 | 9 | 3 | -6 | 2
Cn1nc(-c2ccc(Cl)cc2)cc1NC(=O)CCCC(=O)O | / | -2 | -2 | / | -2 | /
COc1ccc(C(=O)C2CCCN(C3Cc4ccccc4C3)C2)cc1OC (centres undefined) | 93* | -2 | -2 | 3 | 0 | 14
CCc1c(C)nc(SCC(=O)N2CCCCC2C)[nH]c1=O (centres undefined) | -8 | 0 | 9 | 5 | 0 | -10
COc1ccc(C2c3c(-c4ccccc4O)n[nH]c3C(=O)N2Cc2ccco2)cc1 (centres undefined) | / | 0 | 3 | / | 0 | /
COc1ccc(CN2CCN(CC(O)Cn3c4ccccc4c4ccccc43)CC2)cc1 (centres undefined) | 99* | 1 | 9 | 2 | 0 | 4
CCOc1ccc(NC(=S)N2CCC(N(C)CCN3CCOCC3)CC2)cc1 | 45 | 0 | 3 | 2 | 0 | -5
CCn1c(SCc2nc(-c3ccccc3)no2)nnc1-c1ccco1 | -8 | -2 | 5 | 3 | 2 | 3
CC[N+]1(CC)CC2=Cc3c(ccc4ccccc34)CC2C1 (centres undefined) | -1 | 70* | 61* | 1 | / | 4
C[C@H]1O[C@@H](O[C@H]2[C@@H](O)C[C@H](O[C@H]3[C@@H](O)C[C@H](O[C@H]4CC[C@@]5(C)[C@H](CC[C@@H]6[C@@H]5C[C@@H](O)[C@]5(C)[C@@H](C7=CC(=O)OC7)CC[C@]65O)C4)O[C@@H]3C)O[C@@H]2C)C[C@H](O)[C@@H]1O | -6 | -2 | 2 | 8 | 12 | 94*
COc1cccc(/C=C/C(=O)Nc2ccc(OC)nc2)c1 | 47 | 2 | 9 | 3 | 0 | -27
COc1ccc(Cn2cc3c(-c4ccc(F)cc4)nnc-3c3cc(OC)c(OC)cc32)cc1 | 17 | 2 | 13 | 6 | -1 | 7
CCOC(=O)c1cc(=O)cc(C(=O)OCC)o1 | 95* | 0 | 4 | 3 | -6 | 7
COc1ccc(CCn2nnc(-c3ccc(NC(C)=O)c(Cl)c3)n2)cc1 | -6 | -3 | 59* | 2 | 0 | -4
CCN(Cc1ccccc1)c1ccc(/C=N/NC(=S)NC(C)C)cc1 | 43 | 0 | 6 | 4 | 1 | 8
N#Cc1c(N2CCN(C(=O)c3ccccc3)CC2)nc(-c2ccccc2)c2c1CCCC2 | 75* | 0 | 4 | 1 | -4 | 9
CCNc1cc(N2CCN(S(=O)(=O)c3ccc4c(c3)CCCC4)CC2)ccc1[N+](=O)[O-] | -2 | 2 | 4 | 4 | / | -14
Cc1cc(/N=C/C=C2\N(C)c3ccccc3C2(C)C)n(CCC#N)n1 | 101* | 1 | 3 | 8 | -9 | -18
O=C(Nc1nc2ccccc2n1CCN1CCOCC1)c1cn(-c2ccccc2)nc1-c1ccccc1 | 96* | 1 | 5 | 15 | -2 | 4
Cc1cccc(C)c1NC(=O)CN(C)C(=O)C(c1ccccc1)c1ccccc1 | 86* | 1 | 3 | 2 | 2 | -14
SMILES | Lmaj promast | Ba/F3 V617F tox | BaF3 parental | MT stabilizer | bCat nuc transl | APP 5UTR inh
COc1ccc(Cl)c2c1[nH]c1nc(SCc3ccccn3)nnc12 | 52* | 1 | 9 | 2 | 0 | -157
COC(=O)C1=C(O)/C(=C\c2ccc(CNS(=O)(=O)c3ccc(Cl)cc3)o2)N=C1C | 53* | -4 | 0 | 7 | / | 26
CC/S(=N\S(=O)(=O)c1ccc(C)cc1)c1ccccc1 (centres undefined) | / | -3 | 2 | / | -5 | /
COc1ccc(C2CC(c3ccccc3)=NN2C(=O)COC(=O)C2CC2)cc1 (centres undefined) | 4 | 1 | 9 | 4 | 4 | -10
CCN1C(=O)c2cccc3cccc1c23 | 13 | -3 | 7 | 9 | 12 | -2
CCN(CC)S(=O)(=O)c1cc(NC(=O)c2n[nH]c(=O)c3ccccc23)ccc1C | 66* | 0 | 2 | 4 | -4 | -18
Cc1[nH]n(-c2ccccc2)c(=O)c1C(C[N+](=O)[O-])c1ccc(F)cc1 (centres undefined) | 60* | 2 | 4 | 4 | / | -5
Cc1c(Br)c([N+](=O)[O-])nn1CC(=O)NCCc1ccc(Cl)cc1 | 1 | -1 | 3 | 2 | -3 | -6
Cc1ccc(NS(=O)(=O)c2cc(C(=O)N3CCN(C)CC3)ccc2C)cc1C | -6 | 0 | 7 | 2 | -4 | -18
COc1ccccc1-c1ccc(NC2CCCC2)nn1 | 8 | -1 | 1 | 3 | -2 | -12
CC1CCCC(NCC(O)COC(c2ccc(F)cc2)c2ccc(F)cc2)C1C (centres undefined) | 100* | 13 | 47* | 2 | -4 | -17
Cn1c(C(=O)NCCN2CCN(c3ccccc3F)CC2)cc2c(=O)n(C)c3ccccc3c21 | 51* | -3 | -1 | 4 | 0 | -12
CCc1nnc(N/N=C/c2ccc(N3CCC(C)CC3)c([N+](=O)[O-])c2)n1N | 73* | 1 | 5 | 3 | -2 | 3
C#CC1(NC(=O)NCCCC)CCCCC1 | -1 | 2 | 3 | 3 | 0 | -13
COc1ccc(C(C)=O)cc1CSc1nc2ccccc2c(=O)n1-c1ccccc1 | 0 | 3 | 3 | 9 | 2 | 7
OCC1(Cc2ccccc2)CCN(Cc2ccc(C(F)(F)F)cc2)CC1 | 81* | 1 | 7 | 5 | 2 | -12
O=C(COC(=O)c1ccccc1Nc1ccc(SC(F)F)cc1)NC1CC1 | 61* | -2 | 9 | 2 | 1 | -20
CN1C=CC(=C2C(=O)c3ccccc3C2=O)C=C1 | -1 | 4 | 2 | 2 | 0 | -102
CC(/C=C/c1ccco1)=N/NC(=O)Cc1cccs1 | 7 | -1 | 1 | 3 | 1 | 4
CCOc1ccc(OCCOCCN2CCOCC2)cc1 | 94* | 1 | 3 | 1 | / | 15
COC(=O)c1cc(NC2c3ncccc3C(=O)N2Cc2ccccc2)cc(C(=O)OC)c1 (centres undefined) | 53* | 3 | 1 | 7 | 0 | -10
COc1ccc(-c2csc(NC(=S)NC(=O)/C=C/c3ccco3)n2)cc1OC | 6 | 3 | 3 | 2 | 52* | 75*
O=C(N/N=C/c1ccc(Br)s1)c1cccc([N+](=O)[O-])c1 | 19 | -1 | 7 | 2 | -5 | 44
